What was measured:
Brain [1] = test: Drug uptake in Kunming mouse brain […] iv ibuprofen administered as single dose by HPLC analysis relative to ibuprofen; assay type: ADME, organism-based; details: in vivo
Brain [2] = test: Drug uptake in Kunming mouse brain assessed as concentration efficiency […] iv ibuprofen administered as single dose by HPLC analysis relative to ibuprofen; assay type: ADME, organism-based; details: in vivo
[3] = Chemical stability of compound in phosphate buffer assessed as first order rate constant of disappearance of drug at pH 2.21 by HPLC analysis; assay type: physicochemical
How it was run: (§1)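 Methanol solution of compound mixed into 4 ml phosphate buffer (pH 2.21, 5.86, 7.33 or 7.88), held at 37 °C; samples taken at 0, 1, 3, 6, 12, 24 h and analysed by reverse-phase HPLC (methanol/water 70:30, pH 2.86, UV 219 nm). Pseudo-first-order Kdisapp from linear regression of ln peak area against time in hours; t1/2 derived from it.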

[4] = Chemical stability of compound in phosphate buffer assessed as first order rate constant of disappearance of drug at pH 5.86 by HPLC analysis; assay type: physicochemical; how it was run: as §1
[5] = Chemical stability of compound in phosphate buffer assessed as first order rate constant of disappearance of drug at pH 7.33 by HPLC analysis; assay type: physicochemical; how it was run: as §1
[6] = Chemical stability of compound in phosphate buffer assessed as first order rate constant of disappearance of drug at pH 7.88 by HPLC analysis; assay type: physicochemical; how it was run: as §1
[7] = Chemical stability of compound in phosphate buffer assessed as half life at pH 2.21 by HPLC analysis; assay type: physicochemical; how it was run: as §1
[8] = Chemical stability of compound in phosphate buffer assessed as half life at pH 5.86 by HPLC analysis; assay type: physicochemical; how it was run: as §1
[9] = Chemical stability of compound in phosphate buffer assessed as half life at pH 7.33 by HPLC analysis; assay type: physicochemical; how it was run: as §1
[10] = Chemical stability of compound in phosphate buffer assessed as half life at pH 7.88 by HPLC analysis; assay type: physicochemical; how it was run: as §1
[11] = Metabolic stability in mouse plasma assessed as first order rate constant of disappearance of drug by HPLC analysis; assay type: ADME, cell-free
How it was run: (§2)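 Incubation in mouse plasma extract or brain homogenate at 37 °C; remaining compound measured by HPLC (UV 219 nm). Pseudo-first-order Kdisapp from linear regression of ln peak area against time in minutes; half-life derived from it.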

Brain [12] = test: Metabolic stability in mouse brain assessed as first order rate constant of disappearance of drug by HPLC analysis; assay type: ADME, tissue-based; how it was run: as §2
[13] = Metabolic stability in mouse plasma assessed as compound half life by HPLC analysis; assay type: ADME, cell-free; how it was run: as §2
[14] = Metabolic stability in mouse brain assessed as compound half life by HPLC analysis; assay type: ADME, tissue-based; how it was run: as §2
Brain [15] = test: AUC (0 to t) in Kunming mouse brain […] iv ibuprofen administered as single dose by HPLC analysis; assay type: ADME, organism-based; details: in vivo
[16] = AUC (0 to t) in Kunming mouse blood at 48 mmol/g, iv administered as single dose by HPLC analysis; assay type: ADME, organism-based
[17] = Mean residence time in Kunming mouse blood at 48 mmol/g, iv administered as single dose by HPLC analysis; assay type: ADME, organism-based
[18] = Cmax in Kunming mouse blood at 48 mmol/g, iv administered as single dose by HPLC analysis; assay type: ADME, organism-based; parameters: dose 48 mmol/g, route intravenous
[19] = Tmax in Kunming mouse blood at 48 mmol/g, iv administered as single dose by HPLC analysis; assay type: ADME, organism-based
Brain [20] = test: AUC (0 to t) in Kunming mouse brain at 48 mmol/g, iv administered as single dose by HPLC analysis; assay type: ADME, organism-based; details: in vivo
[21] = Cmax in Kunming mouse brain at 48 mmol/g, iv administered as single dose by HPLC analysis; assay type: ADME, organism-based; parameters: dose 48 mmol/g, route intravenous
[22] = Tmax in Kunming mouse brain at 48 mmol/g, iv administered as single dose by HPLC analysis; assay type: ADME, organism-based

SMILES | Ratio (Brain [1]) | Ratio (Brain [2]) | K [3] | K [4] | K [5] | K [6] | half-life [7] | half-life [8] | half-life [9] | half-life [10] | k el [11] | K (Brain [12]) | half-life [13] | half-life [14] | AUCt (Brain [15]) | other results
CC(C)Cc1ccc(C(C)C(=O)OCC(O)C2OC(=O)C(O)=C2O)cc1 (configuration not stated) | 2.03 | 2.619 | 1.73 ×10⁻² /hr | 3.76 ×10⁻² /hr | 4.67 ×10⁻² /hr | 8.42 ×10⁻² /hr | 40.1 h | 18.4 h | 14.8 h | 8.2 h | 0.000248 s⁻¹ | 3.46 ×10⁻² /min | 0.777 h | 0.335 h | 3767.9842 µg·min/g | 
CC(C)Cc1ccc(C(C)C(=O)OC(CO)C2OC(=O)C(O)=C2O)cc1 (configuration not stated) | 2.254 | 4.194 | 1.61 ×10⁻² /hr | 3.36 ×10⁻² /hr | 4.3 ×10⁻² /hr | 7.15 ×10⁻² /hr | 43 h | 20.6 h | 16.1 h | 9.7 h | 0.000225 s⁻¹ | 4.16 ×10⁻² /min | 0.857 h | 0.278 h | 4183.3895 µg·min/g | 
CC(C)Cc1ccc(C(C)C(=O)OCC(OC(=O)C(C)c2ccc(CC(C)C)cc2)C2OC(=O)C(O)=C2O)cc1 (configuration not stated) | 3.516 | 4.965 | 1.76 ×10⁻² /hr | 3.66 ×10⁻² /hr | 5.58 ×10⁻² /hr | 8.65 ×10⁻² /hr | 39.5 h | 18.9 h | 12.4 h | 8.1 h | 0.000262 s⁻¹ | 2.48 ×10⁻² /min | 0.737 h | 0.465 h | 6526.7422 µg·min/g | 
C/C(=C(\CCOC(=O)C(C)c1ccc(CC(C)C)cc1)SSCc1ccccc1)N(C=O)CC(=O)OCC(OC(=O)C(C)c1ccc(CC(C)C)cc1)C1OC(=O)C(O)=C1O (configuration not stated) | 4.072 | 7.461 | 1.29 ×10⁻² /hr | 2.89 ×10⁻² /hr | 4.27 ×10⁻² /hr | 6.87 ×10⁻² /hr | 53.9 h | 23.9 h | 16.2 h | 10.1 h | 0.000307 s⁻¹ | 5.46 ×10⁻² /min | 0.463 h | 0.212 h | 7557.692 µg·min/g | 
CC(C)Cc1ccc(C(C)C(=O)O)cc1 (configuration not stated) [IBUPROFEN] |  |  |  |  |  |  |  |  |  |  |  |  |  |  |  | AUC(0-t) [16]: 56800 ng·h/mL; MRT [17]: 78.9 h; Cmax [18]: 28400 ng/mL; Tmax [19]: 6.67 min; AUCt (Brain [20]): 1856.215 µg·min/g; Cmax [21]: 10700 ng/g; Tmax [22]: 0.417 h

Reference: ChEMBL document CHEMBL3286298 (Eur J Med Chem, 2014)
